These results are taken from ChEMBL document CHEMBL1145905, “Design and synthesis of novel dimeric morphinan ligands for kappa and micro opioid receptors” (J Med Chem, 2003).

Molecules are shown by their SMILES. Active and inactive are the calls of the source. The rule behind the calls is not given here.

Assay [1] concerns the target T1, Mu-type opioid receptor (Homo sapiens, UniProt P35372). Briefly: Percent maximal stimulation in [35S]-GTP-gamma S binding assay mediated by the Opioid receptor mu 1 in chinese Hamster Ovary (CHO)membranes.
Assay [2] addresses T1, Mu-type opioid receptor. The assay is described as follows: Inhibitory activity against Opioid receptor mu 1 in chinese Hamster Ovary (CHO) cells membranes was determined using [3H]-DAMGO radioligand. It is filed as cell-based.
Assay [3] has as its target Opioid receptors; delta & kappa (Homo sapiens) (UniProt P41145+P41143). Briefly: Selective inhibitory activity was determined against kappa & delta opioid receptor in chinese Hamster Ovary (CHO) cell membranes.
Assay [4] concerns the target T2, Kappa-type opioid receptor (Homo sapiens, UniProt P41145). The assay is described as follows: Inhibitory activity against Opioid receptor kappa 1 in chinese Hamster Ovary (CHO) cell membranes was determined using [3H]U-69593 radioligand.
For assay [5], the target named is Opioid receptors; mu & kappa (Homo sapiens) (UniProt P41145+P35372). The assay is described as follows: Selective inhibitory activity was determined against kappa & mu opioid receptor in chinese Hamster Ovary (CHO) cell membranes.
Chain of Opioid receptors; mu & kappa (Homo sapiens) (P35372 whole entry, looked up): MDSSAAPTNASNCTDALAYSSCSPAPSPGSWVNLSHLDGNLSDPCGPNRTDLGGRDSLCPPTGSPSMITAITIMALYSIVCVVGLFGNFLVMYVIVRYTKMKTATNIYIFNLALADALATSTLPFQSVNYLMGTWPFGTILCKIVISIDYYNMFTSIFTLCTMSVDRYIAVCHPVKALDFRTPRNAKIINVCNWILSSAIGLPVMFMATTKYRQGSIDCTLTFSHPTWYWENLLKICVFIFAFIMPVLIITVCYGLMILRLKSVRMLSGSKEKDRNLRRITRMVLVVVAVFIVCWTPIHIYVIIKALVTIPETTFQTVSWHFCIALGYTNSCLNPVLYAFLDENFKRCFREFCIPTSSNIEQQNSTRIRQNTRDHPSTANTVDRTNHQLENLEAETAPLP
Chain of Opioid receptors; mu & kappa (Homo sapiens) (P41145 whole entry, looked up): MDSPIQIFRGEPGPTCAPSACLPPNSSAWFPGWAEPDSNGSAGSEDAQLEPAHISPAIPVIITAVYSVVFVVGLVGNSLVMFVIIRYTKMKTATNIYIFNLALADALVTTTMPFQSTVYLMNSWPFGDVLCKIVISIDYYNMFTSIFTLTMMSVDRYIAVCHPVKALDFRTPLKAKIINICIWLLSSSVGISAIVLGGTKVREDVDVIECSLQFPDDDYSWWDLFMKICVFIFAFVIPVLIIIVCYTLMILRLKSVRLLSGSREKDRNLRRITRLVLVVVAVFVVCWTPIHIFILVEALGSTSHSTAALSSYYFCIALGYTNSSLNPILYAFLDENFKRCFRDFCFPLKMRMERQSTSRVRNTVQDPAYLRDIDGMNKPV
For assay [6], the target named is T1, Mu-type opioid receptor. The assay is described as follows: Inhibitory activity was determined in stimulating [35S]-GTP-gamma S binding mediated by the Opioid receptor mu 1 in chinese Hamster Ovary (CHO)membranes.
The target in assay [7] is T2, Kappa-type opioid receptor. Briefly: Inhibitory activity in stimulating [35S]-GTP-gamma S binding mediated by the Opioid receptor kappa 1 in chinese Hamster Ovary (CHO) cell membranes was determined. It is filed as functional.
Assay [8] deals with T2, Kappa-type opioid receptor. Briefly: Maximal percent inhibitory activity in stimulating [35S]-GTP-gamma S binding mediated by the Opioid receptor kappa 1 in chinese Hamster Ovary (CHO) cell membranes; No Effect. It is filed as functional. Summed up:
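Antagonist mode: human κ-CHO membranes (15 μg protein) with 100 nM U50,488 plus varying compound concentrations, 3 μM GDP, […] [35S]GTPγS, 60 min at 30 °C, pH 7.4 buffer with Mg2+/NaCl/EGTA; filtration, counting.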
On the technique in general: GTPγS is a poorly hydrolysed GTP analogue; its binding reports G protein activation.

For assay [9], the target named is T2, Kappa-type opioid receptor. Briefly: Percent maximal stimulation in [35S]-GTP-gamma S binding assay mediated by the Opioid receptor kappa 1 in chinese Hamster Ovary (CHO)membranes. It is filed as functional.
The target of assay [10] is Delta-type opioid receptor (Homo sapiens, UniProt P41143). The assay is described as follows: Inhibitory activity against Opioid receptor delta 1 in chinese Hamster Ovary (CHO) cell membranes was determined using [3H]naltrindole radioligand.
Chain of Delta-type opioid receptor (P41143 whole entry): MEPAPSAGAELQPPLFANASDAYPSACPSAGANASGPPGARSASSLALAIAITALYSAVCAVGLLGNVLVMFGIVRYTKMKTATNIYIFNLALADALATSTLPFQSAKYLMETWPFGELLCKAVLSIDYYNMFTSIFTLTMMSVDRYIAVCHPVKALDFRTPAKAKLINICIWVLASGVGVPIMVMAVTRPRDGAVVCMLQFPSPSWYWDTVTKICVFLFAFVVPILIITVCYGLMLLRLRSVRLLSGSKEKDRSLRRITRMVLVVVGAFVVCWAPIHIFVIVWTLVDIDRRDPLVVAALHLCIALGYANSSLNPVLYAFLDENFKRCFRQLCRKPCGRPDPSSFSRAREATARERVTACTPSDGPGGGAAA
Assay [11] addresses T1, Mu-type opioid receptor. The assay is described as follows: Maximal percent inhibitory activity was determined in stimulating [35S]-GTP-gamma S binding mediated by the Opioid receptor mu 1 in chinese Hamster Ovary (CHO) cell membranes. Put shortly:
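Antagonist mode: human μ-CHO membranes (7.5 μg protein) with 200 nM DAMGO plus varying compound concentrations, 3 μM GDP, […] [35S]GTPγS, 60 min at 30 °C, pH 7.4 buffer with Mg2+/NaCl/EGTA; filtration, counting.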

The target of assay [12] is T1, Mu-type opioid receptor.

Chain of Opioid receptors; delta & kappa (Homo sapiens) (P41143 whole entry, looked up): as the sequence (P41143 whole entry) above
Chain of Opioid receptors; delta & kappa (Homo sapiens) (P41145 whole entry, looked up): as the sequence (P41145 whole entry, looked up) above
T2 sequence (P41145 whole entry): as the sequence (P41145 whole entry, looked up) above
T1 sequence (P35372 whole entry): as the sequence (P35372 whole entry, looked up) above

`O=C(CCCCCCCCCCC(=O)Oc1ccc2c(c1)[C@@]13CCCC[C@H]1[C@@H](C2)N(CC1CCC1)CC3)Oc1ccc2c(c1)[C@@]13CCCC[C@H]1[C@@H](C2)N(CC1CCC1)CC3`: the Emax (commonly the greatest response seen or fitted, relative to the assay's reference) on Mu-type opioid receptor [1] came to 14%; in assay [9], 90%. Moreover, the figures for the inhibition constant Ki (at Mu-type opioid receptor [2]; in [4]; in [10]) were 1.8 nM, 1.1 nM and 82 nM, respectively. The results for the Selectivity in assay [3] and in assay [5] were 75 and 2, respectively. Besides, on Mu-type opioid receptor [6], the IC50 – broadly, the point on the concentration scale where inhibition reaches its midpoint – was determined as 100 nM. Further, the EC50 (as a rule, the concentration that produces a half-maximal response) in assay [7] was 8.1 nM. The NE entry in assay [8] was “inactive”. The compound further registered an Imax at Mu-type opioid receptor [11] of 60%.
As to `COC(=O)CCCCCCCCC(=O)Oc1ccc2c(c1)[C@@]13CCCC[C@H]1[C@@H](C2)N(CC1CCC1)CC3`, the maximum response (Emax) at Mu-type opioid receptor [1] worked out at 60%; in assay [9], 90%. In addition, the values for the Ki (on Mu-type opioid receptor [2]; in assay [4]; in assay [10]) were 0.23 nM, 0.07 nM and 44 nM, respectively. For the same compound, the Selectivity is 630 in assay [3] and 3 in [5]. For the same compound, the IC50 at Mu-type opioid receptor [6] was determined as 130 nM. Further, the figures for the EC50 (at Mu-type opioid receptor [12]; in assay [7]) were 8 nM and 5.7 nM, respectively. Besides, the NT result in assay [8] is “inactive”. At Mu-type opioid receptor [11], this compound showed an Imax of 50%.
For the compound `O=C(CCCCCCC(=O)Oc1ccc2c(c1)[C@@]13CCCC[C@H]1[C@@H](C2)N(CC1CCC1)CC3)Oc1ccc2c(c1)[C@@]13CCCC[C@H]1[C@@H](C2)N(CC1CCC1)CC3`, the Emax at Mu-type opioid receptor [1] was found to be 60%; in [9] it was 80%. Moreover, the Ki (as a rule, the dissociation constant of the complex between target and ligand, obtained from inhibition or displacement) at Mu-type opioid receptor [2] amounted to 0.89 nM; in assay [4], 0.65 nM; in [10] it was 24 nM. The Selectivity in [3] was 37; in assay [5] it was 1. Moreover, the IC50 at Mu-type opioid receptor [6] stood at 90 nM. For the same compound, the EC50 on Mu-type opioid receptor [12] stood at 10 nM; in assay [7], 11 nM. In addition, the NE result in [8] was “inactive”. The compound also had an Imax at Mu-type opioid receptor [11] of 100%.
In the case of `O=C(CCC(=O)Oc1ccc2c(c1)[C@@]13CCCC[C@H]1[C@@H](C2)N(CC1CC1)CC3)Oc1ccc2c(c1)[C@@]13CCCC[C@H]1[C@@H](C2)N(CC1CC1)CC3`, the Emax on Mu-type opioid receptor [1] is 10%; in [9], 70%. Also, the Ki on Mu-type opioid receptor [2] was found to be 0.14 nM; in [4], 0.1 nM; in [10], 3.8 nM. The results for the Selectivity in assay [3] and in assay [5] were 40 and 1, respectively. The same compound displayed an IC50 on Mu-type opioid receptor [6] of 1.8 nM. For the same compound, it took 3.3 nM to reach a half-maximal effect in assay [7] (EC50). This compound registered an Imax on Mu-type opioid receptor [11] of 60%.
As to `O=C(Oc1ccc2c(c1)[C@@]13CCCC[C@H]1[C@@H](C2)N(CC1CCC1)CC3)c1ccc(C(=O)Oc2ccc3c(c2)[C@@]24CCCC[C@H]2[C@@H](C3)N(CC2CCC2)CC4)cc1`, the Ki at Mu-type opioid receptor [2] was determined as 4.7 nM; in assay [4], 4.2 nM; in assay [10] it was 400 nM. For the same compound, the figures for the Selectivity in assay [3] and in assay [5] were 100 and 1, respectively.
For `c1cc2c(cc1OCCCCCCCCCCOc1ccc3c(c1)[C@@]14CCCC[C@H]1[C@@H](C3)N(CC1CCC1)CC4)[C@@]13CCCC[C@H]1[C@@H](C2)N(CC1CCC1)CC3` the same measures were 66 nM, 120 nM, 2500 nM, 20 and 0.5.
As to `O=C(CCCCCCCCC(=O)Oc1ccc2c(c1)[C@@]13CCCC[C@H]1[C@@H](C2)N(CC1CCC1)CC3)Oc1ccc2c(c1)[C@@]13CCCC[C@H]1[C@@H](C2)N(CC1CCC1)CC3`, the Emax was determined as 50% on Mu-type opioid receptor [1] and 60% in assay [9]. The figures for the Ki (at Mu-type opioid receptor [2]; in assay [4]; in [10]) were 0.09 nM, 0.049 nM and 4.2 nM, respectively. Moreover, the values for the Selectivity in assay [3] and in [5] were 90 and 2, respectively. Moreover, the IC50 at Mu-type opioid receptor [6] worked out at 16 nM. For the same compound, the 50% effective concentration (EC50) is 1.3 nM at Mu-type opioid receptor [12] and 0.85 nM in assay [7]. For the same compound, in assay [8], the NE entry was “inactive”. The compound also returned an Imax on Mu-type opioid receptor [11] of 60%.
Regarding `Oc1ccc2c(c1)[C@@]13CCCC[C@H]1[C@@H](C2)N(CCCN1CC[C@]24CCCC[C@H]2[C@H]1Cc1ccc(O)cc14)CC3`, the figures for the Ki (at Mu-type opioid receptor [2]; in assay [4]; in [10]) were 48 nM, 24 nM and 600 nM, respectively. The Selectivity worked out at 25 in assay [3] and 2 in assay [5].
In the case of `Oc1ccc2c(c1)[C@@]13CCCC[C@H]1[C@@H](C2)N(CC1CC1)CC3`, the Imax on Mu-type opioid receptor [11] was 50%.
On to `O=C(Oc1ccc2c(c1)[C@@]13CCCC[C@H]1[C@@H](C2)N(CC1CCC1)CC3)c1cccc(C(=O)Oc2ccc3c(c2)[C@@]24CCCC[C@H]2[C@@H](C3)N(CC2CCC2)CC4)c1`, for which the Ki at Mu-type opioid receptor [2] was 3.3 nM; in assay [4] it was 3.4 nM; in assay [10], 920 nM. Moreover, the Selectivity in [3] turned out to be 270; in assay [5] it was 1.
Take `O=C(CCCCCCCCC(=O)Oc1ccc2c(c1)[C@@]13CCCC[C@H]1[C@@H](C2)N(CC1CC1)CC3)Oc1ccc2c(c1)[C@@]13CCCC[C@H]1[C@@H](C2)N(CC1CC1)CC3`: the Emax on Mu-type opioid receptor [1] worked out at 30%; in assay [9], 90%. The results for the Ki (at Mu-type opioid receptor [2]; in assay [4]; in assay [10]) were 0.93 nM, 0.41 nM and 32 nM, respectively. Further, the results for the Selectivity in assay [3] and in assay [5] were 80 and 2, respectively. This compound also returned an IC50 on Mu-type opioid receptor [6] of 90 nM. Besides, in assay [7], the midpoint of the response, the EC50, lay at 4.9 nM. For the same compound, the Imax on Mu-type opioid receptor [11] amounted to 100%.
As to `CN1CC[C@]23CCCC[C@H]2[C@H]1Cc1ccc(O)cc13` [LEVORPHANOL], the affinity in assay [4], expressed as Ki, was 2.3 nM. This lies in the single-digit nanomolar range.
Turning to `O=C(CCCC(=O)Oc1ccc2c(c1)[C@@]13CCCC[C@H]1[C@@H](C2)N(CC1CCC1)CC3)Oc1ccc2c(c1)[C@@]13CCCC[C@H]1[C@@H](C2)N(CC1CCC1)CC3`, the Ki at Mu-type opioid receptor [2] was 3.3 nM; in assay [4], 1.2 nM; in assay [10], 80 nM. The results for the Selectivity in [3] and in assay [5] were 70 and 3, respectively.
For `Oc1ccc2c(c1)[C@@]13CCCC[C@H]1[C@@H](C2)N(CCCCCCN1CC[C@]24CCCC[C@H]2[C@H]1Cc1ccc(O)cc14)CC3` the same measures were 52 nM, 50 nM, 370 nM, 7 and 1.
For the compound `c1cc2c(cc1OCCCCOc1ccc3c(c1)[C@@]14CCCC[C@H]1[C@@H](C3)N(CC1CCC1)CC4)[C@@]13CCCC[C@H]1[C@@H](C2)N(CC1CCC1)CC3`, the results for the Ki (at Mu-type opioid receptor [2]; in [4]; in assay [10]) were 29 nM, 18 nM and 730 nM, respectively. For the same compound, the Selectivity was 40 in assay [3] and 2 in assay [5].
The compound `Oc1ccc2c(c1)[C@@]13CCCC[C@H]1[C@@H](C2)N(CC1CCC1)CC3` [BUTORPHAN] yielded a Ki in assay [4] of 0.079 nM. For the same compound, a half-maximal effect in assay [7] (EC50) was put at 1.3 nM.
Consider `O=C(Oc1ccc2c(c1)[C@@]13CCCC[C@H]1[C@@H](C2)N(CC1CCC1)CC3)[C@H]1C[C@H]1C(=O)Oc1ccc2c(c1)[C@@]13CCCC[C@H]1[C@@H](C2)N(CC1CCC1)CC3`, for which the Ki at Mu-type opioid receptor [2] came out at 0.28 nM; in assay [4], 0.17 nM; in assay [10], 16 nM. Further, the Selectivity in assay [3] is 90; in assay [5] it was 2.
